Laboratory results as given in ChEMBL document CHEMBL1128440 (J Med Chem, 1995).

What was measured:
[1] = target: T1, Progesterone receptor (Homo sapiens) (UniProt P06401); experiment: Binding selectivity index as the ratio of RBA value to that of NSB value.
T1 sequence (whole entry): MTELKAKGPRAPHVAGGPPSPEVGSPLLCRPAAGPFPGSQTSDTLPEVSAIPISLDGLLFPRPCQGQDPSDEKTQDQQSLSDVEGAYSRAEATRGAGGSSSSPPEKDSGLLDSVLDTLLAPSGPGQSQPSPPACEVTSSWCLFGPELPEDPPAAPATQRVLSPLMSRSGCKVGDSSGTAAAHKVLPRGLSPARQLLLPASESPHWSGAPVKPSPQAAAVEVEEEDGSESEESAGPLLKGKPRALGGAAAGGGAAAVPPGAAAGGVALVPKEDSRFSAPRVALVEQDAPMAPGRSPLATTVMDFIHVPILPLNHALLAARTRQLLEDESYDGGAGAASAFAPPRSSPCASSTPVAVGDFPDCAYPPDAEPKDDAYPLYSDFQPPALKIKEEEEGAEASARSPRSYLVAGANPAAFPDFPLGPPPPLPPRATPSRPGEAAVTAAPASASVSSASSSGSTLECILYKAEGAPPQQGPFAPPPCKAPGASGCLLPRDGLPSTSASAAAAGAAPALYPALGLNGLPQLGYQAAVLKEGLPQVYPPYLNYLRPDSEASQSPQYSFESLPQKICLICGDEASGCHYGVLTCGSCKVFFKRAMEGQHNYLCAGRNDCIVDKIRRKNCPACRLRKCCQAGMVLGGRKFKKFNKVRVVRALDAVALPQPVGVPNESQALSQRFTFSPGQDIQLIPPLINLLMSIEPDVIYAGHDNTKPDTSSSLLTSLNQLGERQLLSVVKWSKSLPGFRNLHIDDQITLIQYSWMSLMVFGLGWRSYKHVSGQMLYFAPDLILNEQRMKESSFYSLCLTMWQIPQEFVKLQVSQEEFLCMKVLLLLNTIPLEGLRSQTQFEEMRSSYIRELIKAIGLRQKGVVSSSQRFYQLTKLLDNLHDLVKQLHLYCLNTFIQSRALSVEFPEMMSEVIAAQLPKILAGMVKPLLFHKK
How it was run: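 BSI calculated as the ratio of RBA to NSB.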

[2] = target: T1, Progesterone receptor (Homo sapiens); experiment: Nonspecific binding affinity against progesterone receptor was estimated relative to compound R5020
[3] = target: T1, Progesterone receptor (Homo sapiens); experiment: Relative binding affinity against progesterone receptor at 0 degree Celsius determined in a competitive radiometric binding assay (R5020=100%).
How it was run: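 Competitive radiometric binding at 0 °C against tritium-labeled R5020 as the standard (RBA = 100). Values are the average of two experiments.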

Rattus norvegicus [4] = species: Rattus norvegicus; experiment: Tissue biodistribution into estrogen-primed immature female rat muscle at 1 hr time interval; type: ADME, organism-based; conditions: in vivo
How it was run: (§1)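 Immature female Sprague-Dawley rats (25 days old, ≈50 g, five per time point) primed with estradiol, 5 μg sc daily for 2 days in 50% ethanol/sunflower seed oil, used 24 h after the last injection. The 18F-labeled ligand was given iv by tail vein in 10% ethanol/saline. Decapitated at 1 or 3 h; blood and organs weighed and gamma-counted. Reported as %ID/g ± SD, n = 5.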

Rattus norvegicus [5] = species: Rattus norvegicus; experiment: Tissue biodistribution into estrogen-primed immature female rat kidney at 1 hr time interval; type: ADME, organism-based; conditions: in vivo; how it was run: as §1
Rattus norvegicus [6] = species: Rattus norvegicus; experiment: Tissue biodistribution into estrogen-primed immature female rat liver at 1 hr time interval; type: ADME, organism-based; conditions: in vivo; how it was run: as §1
Rattus norvegicus [7] = species: Rattus norvegicus; experiment: Tissue biodistribution into estrogen-primed immature female rat lung at 1 hr time interval; type: ADME, organism-based; conditions: in vivo; how it was run: as §1
Rattus norvegicus [8] = species: Rattus norvegicus; experiment: Tissue biodistribution into estrogen-primed immature female rat ovaries at 1 hr time interval; type: ADME, organism-based, Female gonad; conditions: in vivo; how it was run: as §1
Rattus norvegicus [9] = species: Rattus norvegicus; experiment: Tissue biodistribution into estrogen-primed immature female rat uterus at 1 hr time interval; type: ADME, organism-based; conditions: in vivo; how it was run: as §1
Rattus norvegicus [10] = species: Rattus norvegicus; experiment: Tissue biodistribution into estrogen-primed immature female rat uterus/blood at 1 hr time interval; type: ADME, organism-based; conditions: in vivo; how it was run: as §1
Rattus norvegicus [11] = species: Rattus norvegicus; experiment: Tissue biodistribution into estrogen-primed immature female rat fat at 1 hr time interval; type: ADME, organism-based, Adipose tissue; conditions: in vivo; how it was run: as §1
Rattus norvegicus [12] = species: Rattus norvegicus; experiment: Tissue biodistribution into estrogen-primed immature female rat uterus/muscle at 1 hr time interval; type: ADME, organism-based; conditions: in vivo
Rattus norvegicus [13] = species: Rattus norvegicus; experiment: Tissue biodistribution into estrogen-primed immature female rat blood at 1 hr time interval; type: ADME, organism-based; conditions: in vivo; how it was run: as §1
Rattus norvegicus [14] = species: Rattus norvegicus; experiment: Tissue biodistribution into estrogen-primed immature female rat bone at 1 hr time interval; type: ADME, organism-based, Bone element; conditions: in vivo; how it was run: as §1
Rattus norvegicus [15] = species: Rattus norvegicus; experiment: Tissue biodistribution into estrogen-primed immature female rat brain at 1 hr time interval; type: ADME, organism-based; conditions: in vivo; how it was run: as §1

BSI [1] | NSB [2] | RBA [3] | Compound | Injected dose/g (Rattus norvegicus [4]) [%] | Injected dose/g (Rattus norvegicus [5]) [%] | Injected dose/g (Rattus norvegicus [6]) [%] | Injected dose/g (Rattus norvegicus [7]) [%] | Injected dose/g (Rattus norvegicus [8]) [%] | Injected dose/g (Rattus norvegicus [9]) [%] | Uterus to blood concentration ratio (Rattus norvegicus [10]) [%] | Injected dose/g (Rattus norvegicus [11]) [%] | Uterus to muscle uptake ratio (Rattus norvegicus [12]) [%] | Injected dose/g (Rattus norvegicus [13]) [%] | Injected dose/g (Rattus norvegicus [14]) [%] | Injected dose/g (Rattus norvegicus [15]) [%]
100 | 1 | 100 | CCC(=O)[C@@]1(C)CC[C@H]2[C@@H]3CCC4=CC(=O)CCC4=C3CC[C@@]21C |  |  |  |  |  |  |  |  |  |  |  | 
98 | 2.45 | 240 | C[C@@]1(c2ccc(F)cc2)O[C@@H]2CC3C4CCC5=CC(=O)CC[C@@H]5C4CC[C@]3(C)[C@]2(C(=O)CO)O1 (stereo partly drawn) | 0.44 | 1.42 | 4.25 | 0.6 | 2.8 | 3.65 | 14 | 3.53 | 8.2 | 0.26 | 0.62 | 0.34

Compound | BSI [1] | NSB [2] | RBA [3] | Injected dose/g (Rattus norvegicus [4]) [%] | Injected dose/g (Rattus norvegicus [5]) [%] | Injected dose/g (Rattus norvegicus [6]) [%] | Injected dose/g (Rattus norvegicus [7]) [%] | Injected dose/g (Rattus norvegicus [8]) [%] | Injected dose/g (Rattus norvegicus [9]) [%] | Uterus to blood concentration ratio (Rattus norvegicus [10]) [%] | Injected dose/g (Rattus norvegicus [11]) [%] | Uterus to muscle uptake ratio (Rattus norvegicus [12]) [%] | Injected dose/g (Rattus norvegicus [13]) [%] | Injected dose/g (Rattus norvegicus [14]) [%] | Injected dose/g (Rattus norvegicus [15]) [%]
CC[C@@H]1C[C@H]2[C@@H]3CCC4=CC(=O)CC[C@@H]4[C@H]3CC[C@]2(C)[C@H]1C(=O)CF | 374 | 1.87 | 700 | 0.42 | 1.05 | 3.34 | 0.47 | 2.86 | 6.43 | 26.26 | 3.56 | 15.98 | 0.25 | 3.18 | 0.63
